For assay [1], the system named is Aorta. Description: Antiangiogenic activity in Wistar rat aortic ring assessed as complete inhibition of microvessel sprouting at 25 uM after 7 days by phase-contrast microscopy. The assay is classed as functional, tissue-based.
Assay [2] deals with Mus musculus. The assay is described as follows: Antiangiogenic activity in C57BL/6 mouse assessed as inhibition of bFGF-induced neovascularization at 10 uM, sc after 7 days by matrigel plug assay relative to control. The assay is classed as functional, organism-based. In a few lines:
(§1)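 C57BL/6 mice, male, three per group; 0.5 mL Matrigel with bFGF (10 ng/mL) plus compound (10 μM) or DMSO vehicle injected subcutaneously, allowed to form a plug. After 7 days, plugs excised, formaldehyde-fixed, paraffin-embedded, sectioned, H&E stained. Plug hemoglobin quantified by QuantiChrom kit against hemoglobin standard. Means ± SEM; ANOVA with Dunnett or Student's t test.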

Assay [3] deals with T1, Mitogen-activated protein kinase; ERK1/ERK2 (Homo sapiens) (UniProt P27361+P28482). The assay is described as follows: Inhibition of VEGF-stimulated ERK1/2 activation in HUVEC after 1 hr by Western blot analysis. The assay is classed as protein assay. In a few lines:
(§2)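 Confluent HUVECs starved 16 h in RPMI 1640 with 5% FBS. Pretreated 60 min with compound (2.5–10 μM) or vehicle, then stimulated with VEGF 10 ng/mL for 10 min. Lysates (50 μg protein) run on SDS-PAGE under reducing conditions. Blots probed for phospho-Erk1/2 or phospho-Akt and total proteins; chemiluminescence detection.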
Background: Immunoblotting shows a protein as a band on a membrane.

In assay [4] the target is T1, Mitogen-activated protein kinase; ERK1/ERK2 (Homo sapiens). The assay is described as follows: Inhibition of VEGF-stimulated ERK1/2 phosphorylation in HUVEC at 2.5 to 10 uM by Western blot analysis. It is filed as protein assay. The settings on record: TDE = time-dependent effect. In a few lines: as §2
Assay [5] deals with HUVEC. The assay is described as follows: Antiangiogenic activity in HUVEC assessed as inhibition of tube formation at 25 uM after 12 hrs by light microscopy matrigel based assay. The assay is classed as functional. The settings on record: Homo sapiens. In a few lines:
(§3)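 HUVECs (passages 3–7) at 1 × 10^5 cells/mL in HuMedia EG2 with compound or DMSO seeded onto solidified Matrigel. Incubated 12 h at 37 C, 5% CO2. Tube formation observed under inverted light microscope at 40× and photographed.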

Assay [6] deals with Aorta. The assay is described as follows: Antiangiogenic activity in Wistar rat aortic ring assessed as complete inhibition of microvessel sprouting at 2.5 uM after 7 days by phase-contrast microscopy. It is filed as functional, tissue-based.
The subject of assay [7] is HUVEC. Description: Antiangiogenic activity in HUVEC assessed as complete inhibition of tube formation at 50 uM after 12 hrs by light microscopy matrigel based assay. Particulars: Homo sapiens. It is filed as functional, cell-based. In a few lines:
as §3

For assay [8], the system named is HUVEC. The assay is described as follows: Antiangiogenic activity in HUVEC assessed as inhibition of VEGF-induced endothelial migration at > 5 uM after 6 hrs using Diff-Quik staining by modified Boyden chamber based chemotactic migration assay. It is filed as functional, cell-based. The settings on record: Homo sapiens. In a few lines:
(§4)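 Modified Boyden chamber, 8 μm membrane coated with 0.1% gelatin. HUVECs (2.5 × 10^5 cells/mL) in Medium 199 with 0.1% BSA in upper chamber. Lower well held Medium 199, 0.1% BSA, VEGF 10 ng/mL, with or without compound. After 6 h at 37 C, migrated cells methanol-fixed, Diff-Quik stained, counted in three fields at 200×.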

For assay [9], the system named is HUVEC. Description: Inhibition of VEGF-stimulated Akt phosphorylation in HUVEC at 2.5 to 10 uM after 1 hr by Western blot analysis. It is filed as cell-based. The settings on record: Homo sapiens. Put shortly:
as §2

Assay [10] deals with HUVEC. Description: Antiproliferative activity against HUVEC at 25 uM after 72 hrs by WST8 assay. It is filed as functional. Particulars: Homo sapiens. In a few lines:
(§5)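 HUVECs at 1.5 × 10^4 cells/mL plated and grown 24 h. Medium then replaced with HuMedia EG2 containing compound or DMSO for 72 h at 37 C, 5% CO2. Proliferation read by WST-8 absorbance at 450 nm.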

The test system of assay [11] is Mus musculus. Description: Antiangiogenic activity in C57BL/6 mouse assessed as decrease in hemoglobin level at 10 uM, sc after 7 days using hematoxylin eosin staining by matrigel plug assay relative to control. It is filed as functional, organism-based. In a few lines:
as §1

The subject of assay [12] is Aorta. Description: Antiangiogenic activity in Wistar rat aortic ring assessed as complete inhibition of microvessel sprouting at 2.5 uM after 7 days by phase-contrast microscopy relative to steperoxide A. It is filed as functional.
Assay [13] concerns HUVEC. The assay is described as follows: Antiangiogenic activity in HUVEC assessed as inhibition of tube formation at 2.5 to 10 uM after 12 hrs by light microscopy matrigel based assay. It is filed as functional, cell-based. Particulars: Homo sapiens. Put shortly: as §3
The subject of assay [14] is HUVEC. The assay is described as follows: Antiproliferative activity against HUVEC after 72 hrs by WST8 assay. It is filed as functional, cell-based. Particulars: Homo sapiens. Put shortly: as §5
In assay [15] the test system is HUVEC. The assay is described as follows: Antiangiogenic activity in HUVEC assessed as inhibition of VEGF-induced endothelial migration after 6 hrs using Diff-Quik staining by modified Boyden chamber based chemotactic migration assay. It is filed as functional, cell-based. Particulars: Homo sapiens. In a few lines: as §4

pIC50: −log10 of the molar value. The source made the active and inactive calls. The calls are words filed in the database; no cut-off is given here.

What is called inhibition is how much of the control response was suppressed. As a reminder, the pIC50 is the negative decadic logarithm of the IC50, by convention in mol/L.

T1 sequence (P27361 whole entry, looked up): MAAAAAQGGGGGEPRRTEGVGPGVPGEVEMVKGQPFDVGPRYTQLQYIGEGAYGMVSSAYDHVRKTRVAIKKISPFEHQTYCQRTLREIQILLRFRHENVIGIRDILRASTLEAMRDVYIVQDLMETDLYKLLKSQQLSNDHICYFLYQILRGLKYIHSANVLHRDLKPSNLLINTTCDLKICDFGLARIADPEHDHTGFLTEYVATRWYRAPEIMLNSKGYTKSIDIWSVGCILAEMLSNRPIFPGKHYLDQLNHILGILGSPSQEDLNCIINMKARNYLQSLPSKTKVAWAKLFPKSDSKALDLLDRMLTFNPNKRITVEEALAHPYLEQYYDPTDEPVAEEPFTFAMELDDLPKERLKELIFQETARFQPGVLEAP
T1 sequence (P28482 whole entry, looked up): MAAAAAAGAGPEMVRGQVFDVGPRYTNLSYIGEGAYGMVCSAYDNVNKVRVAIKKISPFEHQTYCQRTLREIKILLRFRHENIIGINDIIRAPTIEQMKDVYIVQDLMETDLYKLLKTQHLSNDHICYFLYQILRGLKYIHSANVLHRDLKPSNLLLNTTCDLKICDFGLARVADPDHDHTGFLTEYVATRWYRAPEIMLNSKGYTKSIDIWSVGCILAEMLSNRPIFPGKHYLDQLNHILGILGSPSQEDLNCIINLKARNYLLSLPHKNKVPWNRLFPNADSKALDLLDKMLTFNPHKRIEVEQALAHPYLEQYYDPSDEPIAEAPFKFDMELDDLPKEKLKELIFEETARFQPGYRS

For the compound `CC1(C)C=CC(=O)[C@@]2(C)OO[C@@H]3C[C@]12CCC3O` (stereo partly drawn), in the assay on Aorta [1], the outcome was Active.

Consider `CC1(C)CCC(=O)[C@@]2(C)OO[C@@H]3C[C@@]12CCC3(O)CO` (stereo partly drawn), for which the result in the assay on Aorta [1] was inactive.

Consider `CC1(C)CCC(=O)[C@@]2(C)OO[C@@H]3C[C@@]12CC[C@H]3O`, for which the result in the assay with Aorta [1] was inactive.

Consider `CC1(C)C=CC(=O)[C@@]2(C)OO[C@@H]3C[C@]12CCC3(O)CO` (stereo partly drawn) [MERULIN C], for which the result with Mus musculus [2], in the assay on Aorta [6], in the assay on HUVEC [8] and in the assay with Mus musculus [11] was Active. The inhibition result is “Dose-dependent effect” in [3] and “tde” in [4]. Further, the inhibition at 25 µM came to 50% in the assay on HUVEC [5] and 90% in the assay with HUVEC [10]. The inhibition entry in the assay with HUVEC [7] is “Active”. The inhibition entry in the assay on HUVEC [9] and in the assay with HUVEC [13] was “inactive” throughout. Further, in the assay with Aorta [12], the “fold change (FC)” value was found to be 10. For the same compound, the Activity entry in the assay with HUVEC [14] and in the assay with HUVEC [15] was “Dose-dependent effect” throughout. Moreover, the pIC50 with HUVEC [14] was 6.05.

The record behind these values is ChEMBL document CHEMBL2016456, “Antiangiogenic effect of chamigrane endoperoxides from a Thai mangrove-derived fungus” (J Nat Prod, 2011).
